# From PubChem BioAssay AID493091 (Sanford-Burnham Center for Chemical Genomics, 2011)
# Where “and” joins values, the source holds several entries; their conditions need not be identical. Identical values can stand only once. Screen size: about 340,000 compounds; about 3,000 (0.88%) were called active.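 Rule for the calls: active = inhibition above about 50% at 20 µM (limit read from the data); inactive = the rest.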 This excerpt belongs to a sample that is enriched for actives. Where a structure was tested more than once in an assay, its records may differ in their call.
# Target: Carboxy-terminal domain RNA polymerase II polypeptide A small phosphatase 1 (Homo sapiens) (UniProt Q9GZU7)
# Test: Scp-1 phosphatase inhibitors, primary screen, biochemical, colorimetric, uHTS (AID 493091);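 note: plate controls were DMSO wells with enzyme for no effect and wells lacking enzyme for full effect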
# Details: Recombinant Scp1, phosphopeptide, malachite green phosphate absorbance; at 20 µM; stronger effect = higher value
# Procedure, shortened: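 Test system – truncated SCP-1 phosphatase (76-261aa) · Reagent – Phosphorylated 17-residue peptide substrate · Incubation – 45 min room-temperature reaction, 5 min colour, 30 min stabiliser · Detection – colorimetric phosphate reagent with accelerator and stabiliser, absorbance at 630 nm · Measure – % inhibition at 20 µM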
# Carboxy-terminal domain RNA polymerase II polypeptide A small phosphatase 1 (Homo sapiens), sequence (Q9GZU7 76-261 limits assumed): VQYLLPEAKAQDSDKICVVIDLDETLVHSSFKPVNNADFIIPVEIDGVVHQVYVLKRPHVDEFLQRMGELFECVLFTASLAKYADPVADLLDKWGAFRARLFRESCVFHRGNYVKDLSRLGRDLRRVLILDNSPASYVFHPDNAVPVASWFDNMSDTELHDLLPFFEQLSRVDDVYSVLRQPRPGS
row,Compound,inhibition
1,Cc1noc(C)c1S(=O)(=O)N(C)C[C@H]1Oc2ccc(NC(=O)C3CCCCC3)cc2C(=O)N([C@H](C)CO)C[C@@H]1C,-2.33% (inactive)
2,Cc1c(CC(=O)N2CCN(C(=O)C3COc4ccccc4O3)CC2)c(=O)oc2c(O)c(O)ccc12 (stereo not drawn),79.7% (active)
3,COc1ccccc1/C=C/C=N/NC(=O)CN1CCN(Cc2ccccc2)CC1,-7.3% (inactive)
4,COCCN(C(=S)Nc1cccc(Cl)c1C)C(C)c1ccco1 (stereo not drawn),-5.75% (inactive)
5,CCS(=O)(=O)N1CCCC(C(=O)NCCCN(C)Cc2ccccc2)C1 (stereo not drawn),-3.41% (inactive)
6,COc1ccc(OCC(=O)NNC(=O)C2CCC2)cc1,0.44% (inactive)
7,Nn1cnnc1N/N=C/c1cc([N+](=O)[O-])c(Cl)cc1Cl,71.5% (active)
8,COC(=O)c1sccc1NC(=O)CSc1ccccc1NS(=O)(=O)c1cc(Cl)ccc1Cl,-13.4% (inactive)
9,CCOC(=O)N1CCN(c2c(NCCN3CCN(c4ccccc4F)CC3)c(=O)c2=O)CC1,-8.45% (inactive)
10,COc1ccc(CCNC(=O)COC(=O)c2cnc(Cl)c(Cl)c2)cc1,-7.74% (inactive)
11,CC1CC(c2ccccc2)n2nc(NC(=O)c3cccs3)nc2N1 (stereo not drawn),2.86% (inactive)
12,CC(=O)c1cccc(NC(=O)C2COc3ccccc3O2)c1 (stereo not drawn),-3.69% (inactive)
13,O=C(CSc1ncn[nH]1)Nc1ccnc2ccccc12,-9.75% (inactive)
14,CC(Sc1nn(-c2ccc(Cl)cc2)c(=S)s1)C(=O)NCC1CCCO1 (stereo not drawn),-9% (inactive)
15,Cc1cccc(Cn2cnc3c(N)c(C)c(C)cc32)c1,-2.5% (inactive)
16,CC(C)CNC(=O)COC(=O)/C=C/c1ccco1,22.6% (inactive)
17,O=C(NCCCc1ccccc1)C1CCC(CNc2c(N3CCCCC3)c(=O)c2=O)CC1 (stereo not drawn),-5.39% (inactive)
18,O=C(c1cc2c(s1)CCC2)N1CCN(c2ccccc2)CC1,51.2% (active)
19,COc1cccc(CNCc2ccc3c(c2)OCO3)c1,-9.52% (inactive)
20,CCc1ccc(NC(=O)CS(=O)CC(=O)NCCCc2ccccc2)cc1 (stereo not drawn),93.4% (active)
21,Cc1ccc(S(=O)(=O)c2c[nH]c3ccc(Cl)cc3c2=O)cc1,30.5% (inactive)
22,C[C@H](CO)N1C[C@H](C)[C@@H](CN(C)C(=O)NC2CCCCC2)Oc2ccc(NC(=O)c3ccncc3)cc2C1=O,57.7% (active)

row,Compound,inhibition
1,S=C(NCc1ccc2c(c1)OCO2)NCc1ccco1,-10.4% (inactive)
2,O=C(COC(=O)CSc1ccccc1)Nc1ccc(F)cc1F,-2.71% (inactive)
3,CCC(=O)Nc1ccccc1N1CCN(S(C)(=O)=O)CC1,53.6% (active)
4,CCOC(=O)CNC(=O)c1nn(-c2cccc(OC)c2)c(=O)c2ccccc12,1.07% (inactive)
5,COc1ccc(C(=O)C2CCCN(Cc3cccn3-c3ccccn3)C2)c(C)c1 (stereo not drawn),-4.92% (inactive)
6,COc1ccc(OC)c(S(=O)(=O)NCCC(C)C)c1,-1.08% (inactive)
7,CCCn1nc(C(=O)NNC(=O)CCOc2ccccc2OCC)c2ccccc2c1=O,-1.1% (inactive)
8,CCCC(=O)Nc1ccccc1N1CCN(C(=O)c2ccccc2)CC1,-9.5% (inactive)
9,Cc1nnc(SCC(=O)Nn2cnnc2)s1,-3.13% (inactive)
10,CC(C)(C)C1CCc2c(sc3nc(SCC(N)=O)nc(N)c23)C1 (stereo not drawn),5.56% (inactive)
11,CCc1ccc(NC(=O)CS(=O)CC(=O)N2CCN(c3ccccc3F)CC2)cc1 (stereo not drawn),-3.07% (inactive)
12,O=C(O)c1ccn(COc2ccc(Br)cc2)n1,-2.51% (inactive)
13,O=C(Nc1cccc(F)c1)NC1CCCCCCC1,-10.5% (inactive)
14,COCCn1c(C)cc(C(=O)COC(=O)CNC(=O)c2ccco2)c1C,-7.15% (inactive)
15,CNC1(c2nnnn2-c2c(C)cccc2C)CCOC(C)(C)C1 (stereo not drawn),-10.7% (inactive)
16,O=C(O)COCC(=O)NCc1csc2ccc(Cl)cc12,11.2% (inactive)
17,N/C(=N\OC(=O)N1c2ccccc2Sc2ccccc21)c1ccc(Br)cc1,69% (active)
18,O=C1c2ccccc2S(=O)(=O)N1Cc1c(F)cccc1Cl,-6.43% (inactive)
19,COc1ccc(CCNS(=O)(=O)c2cn(C)nc2C)cc1,0.34% (inactive)
20,CC1CCN(C(=O)Cn2nnnc2CN2CCOCC2)CC1,-6.52% (inactive)
21,O=c1c2cc(-c3ccccc3)sc2nc2n1N=C(c1cccs1)CS2,79.1% (active)
22,CC(=O)CSc1nc(CCc2ccccc2)c(C#N)c(=O)[nH]1,-7.04% (inactive)

row,Compound,inhibition
1,C[C@H](CO)N1C[C@H](C)[C@@H](CN(C)S(=O)(=O)c2ccc(F)cc2)Oc2ccc(NC(=O)CCC(F)(F)F)cc2C1=O,-5.81% (inactive)
2,CCn1cc(C(=O)N2CCN(C3CCCCC3)CC2)c2cc(OC)c(OC)cc2c1=O,0% (inactive)
3,O=C(c1ccccc1)c1ccc(C(=O)N2CCN(c3ccccc3)CC2)cc1,0.99% (inactive)
4,COc1ccccc1CN(C)C(=O)C1(c2ccc(Cl)cc2)CC1,-10.7% (inactive)
5,COc1ccc(S(=O)(=O)N(C)C[C@@H]2Oc3ccc(NC(=O)Nc4c(C)noc4C)cc3C(=O)N([C@H](C)CO)C[C@@H]2C)cc1,21.7% (inactive)
6,O=c1c(-c2ccccc2)cnc2n1CCS2,-9.56% (inactive)
7,C/C(CC(=O)Nc1ccc(Cl)cc1)=N\NC(=O)C(=O)NCCO,-2.46% (inactive)
8,CCNc1nc(NC(C)C)nc(OCCOC(=O)c2ccccc2)n1,2.19% (inactive)
9,Cc1ccc(S(=O)(=O)Nc2nc(C)cc(-n3nc(C)cc3C)n2)cc1,84.1% (active)
10,CCCCSc1nnc(-c2ccc(C)cc2)o1,81.5% (active)
11,Cn1c(N)c(C(=O)COC(=O)c2cnc(Cl)c(Cl)c2)c(=O)n(C)c1=O,-5.15% (inactive)
12,CCCCOC(=O)c1ccc(N2C(=O)CC(N3CCN(C/C=C/c4ccccc4)CC3)C2=O)cc1 (stereo not drawn),-2.23% (inactive)
13,COCCCn1c(SCC(=O)NC2CCCC2)nnc1-c1ccccc1,-9.75% (inactive)
14,Cc1nc([N+](=O)[O-])cn1CC(=O)Nc1ccc2c(c1)OCO2,-4.74% (inactive)
15,O=C(COC(=O)c1ccc(F)cc1F)Nc1ncccn1,87% (active)
16,O=C(Oc1ccc2c(c1)CCC2)N1CCOCC1,-4.77% (inactive)
17,Cc1ccc(OCCC(=O)OCC(=O)N2c3ccccc3NC(=O)C2(C)C)cc1,3.3% (inactive)
18,O=C(COc1ccc(Cl)cc1)Nc1ccccc1CO,-5.63% (inactive)
19,CC1CC(C)CN(CCOc2cccc3ccccc23)C1 (stereo not drawn),-2.45% (inactive)
20,Cc1cc(C)n2nc(SCC(=O)NC(=O)NCc3ccco3)nc2n1,7.37% (inactive)
21,CC(C)(C)OC(=O)C1=C(CO)CS[C@@H]2[C@H](NC(=O)Cc3ccccc3)C(=O)N12,1.29% (inactive)
22,O=P(O)(CP(=O)(c1ccccc1)c1ccccc1)c1ccccc1,-4.63% (inactive)

row,Compound,inhibition
1,Cc1cc(C)n(CCNCc2c(C(=O)N3C[C@@H](C)O[C@@H](C)C3)nc3ccc(Cl)cn23)n1,-3.38% (inactive)
2,COc1cc(/C=C/c2ccc(/C=C/c3cc(OC)c(OC)c(OC)c3)cc2)cc(OC)c1OC,4.65% (inactive)
3,CCOC(=O)c1cc2occc2n1CC(=O)N1CCN(C(=O)c2ccco2)CC1,-2.95% (inactive)
4,O=C(N/N=C/c1ccccc1O)C1CCCC1,-10.5% (inactive)
5,COc1ccc(/C=C/C2=CC(C)(C)NC(=S)N2)c(OC)c1,-2.22% (inactive)
6,Cc1ccsc1C(=O)NNC(=O)COc1ccc(Br)cc1,-2.35% (inactive)
7,CCOC(=O)c1oc2c(CN3CCN(CCO)CC3)c(O)c(CC)cc2c(=O)c1-c1nc2ccccc2s1,-2.5% (inactive)
8,Cc1cccc2sc(N(CCCN(C)C)C(=O)CCS(=O)(=O)c3ccccc3)nc12,5.73% (inactive)
9,CN(C(=O)COC(=O)Cc1ccccc1[N+](=O)[O-])C1CCS(=O)(=O)C1 (stereo not drawn),1.98% (inactive)
10,O=C(COC(=O)CNC(=O)C1CCCCC1)Nc1cccc(F)c1,-6.06% (inactive)
11,CO/N=C(\C(=O)N[C@@H]1C(=O)N2C(C(=O)O)=C(COC(C)=O)CS[C@H]12)c1csc(N)n1 (stereo in doubt),69.7% (active) and 11.4% (inactive) and 72.2% (active)
12,COc1cccc(CNC(=O)CN(C)S(=O)(=O)c2ccc3c(c2)c(=O)n(C)c(=O)n3C)c1,-11.9% (inactive)
13,C=CC1=C(C(=O)O)N2C(=O)[C@@H](NC(=O)/C(=N\OCC(=O)O)c3csc(N)n3)[C@H]2SC1,71% (active)
14,COc1ccc(S(=O)(=O)N2CCC(C(=O)N3CCCC3)CC2)cc1C,-3.35% (inactive)
15,CCN(CC)S(=O)(=O)c1ccc(N2CCOCC2)c(NC(=O)C2COc3ccccc3O2)c1 (stereo not drawn),-9.66% (inactive)
16,COc1ccc(Cc2nnc(NC(=O)Cc3cccs3)s2)cc1,87% (active)
17,CCOc1cc2[nH]c(=S)n(CCCN3CCCC3=O)c(=O)c2cc1OCC,-8.04% (inactive)
18,Cc1c(Cl)cnc(NC(=O)COC(=O)c2ccc(S(=O)(=O)NCc3ccco3)cc2)c1Cl,61.6% (active)
19,O=C(c1ccc(S(=O)(=O)NCc2ccco2)cc1)N1CCN(c2ccccc2)CC1,22.5% (inactive)
20,O=C(c1ccc2c(c1)OCO2)N1CCNc2ccccc2C1,54.2% (active)
21,CCc1ccc(C(=O)N2CCN(S(=O)(=O)c3sc(C(=O)O)c(C)c3C(=O)O)CC2)cc1,11.9% (inactive)
22,COc1cccc(NC(=O)Cn2cnc3sc(C)c(S(=O)(=O)N4CCN(C)CC4)c3c2=O)c1,-1.94% (inactive)
